Screening results from PubChem BioAssay.
T cell HTS = modulators of CD8 T cell-vesicle binding, primary screen, mouse 2C CD8+ T cells, flow cytometry | 2C CD8+ T cell-vesicle binding; active compounds read low | response (vesicle binding), % at 7 µM | 0.068% of 330,000 active;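 active = response, share of CD8 T cells binding vesicles, and their 90th percentile fluorescence all below set limits, cut at about 80% in these data, passing the limit was not always enough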;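 note: values below 100% mean blocked vesicle binding to the CD8+ T cells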
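Test system: purified 2C TCR transgenic mouse naive CD8+ T cells. Probe or stimulus: QL9-peptide-loaded Drosophila micro-vesicles bearing Ld, ICAM-1 and B7-1. Incubation: binding step 1.5 h, 37 °C, antibody labelling 20 min, ice. Measured by: flow cytometry of vesicle-bound cells.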
PGE2 EP2 inh = human EP2 receptor antagonists, primary screen, TR-FRET cAMP, C6 glioma cells; Prostaglandin E2 receptor EP2 subtype (Homo sapiens), P43116; C6 glioma cells expressing human EP2; cells stimulated with saturating PGE2; inhibition, % at 25 µM; 0.52% of 260,000 active; AID 1422, 2008;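 active = percent inhibition above 40 after rounding to a whole number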;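 note: rat C6 glioma host cells with rolipram phosphodiesterase inhibitor present; the protocol text gives 20 µM as final concentration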
EP2 mod = EP2 receptor modulators, cAMP readout, primary screen, cell-based, HTRF cAMP, PGE2 stimulation; Prostaglandin E2 receptor EP2 subtype (Homo sapiens), P43116; 0.83% of 260,000 active; AID 940, 2007; induction, % at 25 µM; EP2-expressing cells, cAMP HTRF FRET, PGE2 co-stimulation;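 active = compounds whose cAMP rise, as percent of the full-agonist control response, exceeds 60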;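 note: rat C6 glioma line stably carrying human EP2 under a CMV promoter; the protocol text gives 20 µM as final concentration; 100% = response of wells given 1 µM PGE2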
Granule exo inh = LAMP-1 surface exposure blockers, TALL-104 cells – cell-based, flow cytometry, MLPCN library, primary screen | TALL-104 LAMP-1 surface exposure; cells stimulated with thapsigargin and PMA | inhibition, % at 10 µM | 0.66% of 360,000 active;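 active = inhibition above about 55%, limit read from the data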
MC4R barr agon = MC4R agonists recruiting beta-arrestin, primary screen, cell-based, luminescence, agonist arm of biased-ligand search. U2OS MC4R beta-arrestin complementation; percent of melanotan II response, DMSO zero. activation, % at 8.9 µM. 0.98% of 360,000 active. AID 540308, 2011;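 active = activation above a per-plate cutoff, the mean activation of sample wells on that plate plus 3 SD, cut at about 8% in these data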
Target sequence (P32245 whole entry, looked up): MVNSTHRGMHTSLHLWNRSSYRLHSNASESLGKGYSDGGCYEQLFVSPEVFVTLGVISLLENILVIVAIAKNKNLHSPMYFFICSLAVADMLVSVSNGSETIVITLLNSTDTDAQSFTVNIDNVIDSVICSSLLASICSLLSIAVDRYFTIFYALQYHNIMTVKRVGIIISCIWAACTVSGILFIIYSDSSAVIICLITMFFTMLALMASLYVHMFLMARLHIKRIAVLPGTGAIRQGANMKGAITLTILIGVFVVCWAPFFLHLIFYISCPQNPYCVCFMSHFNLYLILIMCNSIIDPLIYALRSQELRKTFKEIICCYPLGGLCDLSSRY
MC4R antag cAMP = MC4R antagonists of cAMP signaling, primary screen, cell-based, TR-FRET, antagonist arm of biased-ligand search. MC4R-expressing cells, MTII-stimulated cAMP, LANCE TR-FRET. 0.48% of 360,000 active. Melanocortin receptor 4 (Homo sapiens), P32245. inhibition, % at 6.5 µM;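 active = inhibition above its plate's cutoff, the mean of tested wells on that plate plus 3 SD, cut at about 29% in these data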;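 note: 0% = Melanotan II alone and 100% = Melanotan II plus saturating MCL0020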
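System: U2OS cells stably expressing human melanocortin 4 receptor (MC4R). Reagent: Melanotan II challenge after compound preincubation. Doses: 6.5 µM. Times: 30-min compound, 1-h challenge, 1-h detection, room temperature. Measured by: TR-FRET with Eu-cAMP and labeled anti-cAMP, 671 nm. Replicates: singlicate.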
Granule exo CP1 = inhibitors of lytic granule exocytosis, confirmation, TALL-104 cells, flow cytometry, Cherry Pick01; shares compounds with Granule exo inh; LAMP-1 externalization; stimulated with PMA plus thapsigargin; inhibition, % at 10 µM; 11% of 1,500 active; AID 651954, 2012; in the data active = inhibition above about 60%;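 note: 0% = stimulated vehicle wells and 100% = unstimulated wells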
* hit, by the source's call; ! = not active in a repeat. Only some compounds are listed: those with a hit (about 2.6% of all), similar ones and a draw of the others.

How did CCCN1CCc2cc(O)cc3c2[C@H]1Cc1ccc(O)c(O)c1-3 do in these assays?
T cell HTS: 140.1; PGE2 EP2 inh: 76.8*!; EP2 mod: 9.2; Granule exo inh: 64.6*; MC4R barr agon: -2.3; MC4R antag cAMP: -14.1; Granule exo CP1: -12.6

What do the screens show for `O=c1[nH]c(=O)n(-c2ccc(F)cc2)c(O)c1/C=C1\C=Nc2ccccc21`?
T cell HTS: 146.1; Granule exo inh: 55.7*; MC4R barr agon: 0.4; MC4R antag cAMP: -24.9; Granule exo CP1: -2.9

What do the screens show for `CCCCCSc1cc(OC)c(CCN(C)C)cc1OC`?
T cell HTS: 304.9; PGE2 EP2 inh: 8.8; EP2 mod: -13.7; Granule exo inh: 2.2; MC4R barr agon: -0.9; MC4R antag cAMP: -9.7

Results for C[C@@H](Cc1ccc(Cl)cc1Cl)NO ?
PGE2 EP2 inh: 31.9; EP2 mod: 19.9

What do the screens show for `COc1ccc(-c2ccc3c(c2)CN(c2cccc(Cl)c2)Cc2cnnn2-3)cc1`?
Granule exo inh: 88.0*; Granule exo CP1: -11.9

What do the screens show for `Cc1cc(NC(=O)COC(=O)c2c(C)nn(Cc3ccccc3Cl)c2C)no1`?
T cell HTS: 695.4; PGE2 EP2 inh: 6.8; EP2 mod: 30.8; Granule exo inh: 1.2; MC4R barr agon: 2.9; MC4R antag cAMP: -3.5

What do the screens show for `CCCCCN1C(=O)c2cc(OC)ccc2[C@@]2(C(=O)OCC)Cc3cc(Cl)ccc3[C@@H]12`?
Granule exo inh: 62.8*; Granule exo CP1: -0.4

How did COc1ccc2ccc(O)c(CN3CC=C(c4ccccc4)CC3)c2c1 do in these assays?
T cell HTS: 379.9; PGE2 EP2 inh: 6.2; EP2 mod: 34.8; Granule exo inh: 91.7*; MC4R barr agon: 4.4; MC4R antag cAMP: 4.5; Granule exo CP1: 16.8

Results for CCOC(=O)c1c(C)n(Cc2ccccc2)c2ccc(OCC(O)CN3C(=O)CNC3=O)cc12 (configuration not stated) ?
T cell HTS: 306.7; PGE2 EP2 inh: 8.4; EP2 mod: 32.4; Granule exo inh: 1.4; MC4R barr agon: -0.7; MC4R antag cAMP: -25.0

How did O=C(NC(Cc1ccccc1)C(=O)N1CCC2(CC1)OCCO2)C1CCCCC1 (configuration not stated) do in these assays?
T cell HTS: 308.0; PGE2 EP2 inh: 2.8; EP2 mod: 5.7; Granule exo inh: -1.3; MC4R barr agon: -2.6; MC4R antag cAMP: -0.3

How did Cc1cc(Cl)ccc1C(=O)C1CCCN(C2CCSCC2)C1 (configuration not stated) do in these assays?
T cell HTS: 350.7; PGE2 EP2 inh: 5.8; EP2 mod: -31.1; Granule exo inh: -5.0; MC4R barr agon: 2.0; MC4R antag cAMP: 16.2

What do the screens show for `Clc1cccc(N2Cc3cc(-c4ccccc4)ccc3-n3nncc3C2)c1`?
Granule exo inh: 98.9*; Granule exo CP1: -12.7

How did CC(Cc1ccc(O)cc1)NCC(O)c1ccc(O)c(O)c1 (configuration not stated) do in these assays?
Granule exo inh: 65.7*; MC4R barr agon: -2.5; MC4R antag cAMP: -0.8; Granule exo CP1: -2.1

What do the screens show for `CCCCn1nnnc1C(CCc1ccccc1)N1CCC2(CC1)C(=O)NCN2c1ccccc1` (configuration not stated)?
Granule exo inh: -0.2

How did CC(C)Nc1ccc(Nc2ccccc2)cc1 do in these assays?
T cell HTS: 201.4; Granule exo inh: 100.4*; MC4R barr agon: -6.1; MC4R antag cAMP: 8.1; Granule exo CP1: 51.6

Results for C=C1C/C(=C/C)C(=O)O[C@@H]2CCN3CC=C(COC(=O)[C@]1(C)O)[C@H]23 ?
T cell HTS: 458.4; PGE2 EP2 inh: 8.3; EP2 mod: 11.2; Granule exo inh: 0.5

Results for C#CCOc1ccc2c(c1)c(C(C)=O)c(C)n2Cc1ccccc1 ?
T cell HTS: 523.2; PGE2 EP2 inh: 3.3; EP2 mod: 15.9; Granule exo inh: 59.7*; MC4R barr agon: 1.1; MC4R antag cAMP: -4.8; Granule exo CP1: -3.8
